TRPC6 inh: inhibitors of mouse TRPC6 channel | AID 2553 | 310,000 compounds, 1.1% hits | HEK293-TRPC6, membrane potential dye, ACh-evoked depolarization; hits give low values | B-score at 10 µM;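 active = B-score under library mean minus 3 SD, initial fluorescence not abnormally high, positive integrated signal ratio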;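 also: B-score derived from integrated fluorescence ratio over the kinetic read; more negative B-score means stronger inhibition of depolarization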
Target sequence (Q61143 whole entry, looked up): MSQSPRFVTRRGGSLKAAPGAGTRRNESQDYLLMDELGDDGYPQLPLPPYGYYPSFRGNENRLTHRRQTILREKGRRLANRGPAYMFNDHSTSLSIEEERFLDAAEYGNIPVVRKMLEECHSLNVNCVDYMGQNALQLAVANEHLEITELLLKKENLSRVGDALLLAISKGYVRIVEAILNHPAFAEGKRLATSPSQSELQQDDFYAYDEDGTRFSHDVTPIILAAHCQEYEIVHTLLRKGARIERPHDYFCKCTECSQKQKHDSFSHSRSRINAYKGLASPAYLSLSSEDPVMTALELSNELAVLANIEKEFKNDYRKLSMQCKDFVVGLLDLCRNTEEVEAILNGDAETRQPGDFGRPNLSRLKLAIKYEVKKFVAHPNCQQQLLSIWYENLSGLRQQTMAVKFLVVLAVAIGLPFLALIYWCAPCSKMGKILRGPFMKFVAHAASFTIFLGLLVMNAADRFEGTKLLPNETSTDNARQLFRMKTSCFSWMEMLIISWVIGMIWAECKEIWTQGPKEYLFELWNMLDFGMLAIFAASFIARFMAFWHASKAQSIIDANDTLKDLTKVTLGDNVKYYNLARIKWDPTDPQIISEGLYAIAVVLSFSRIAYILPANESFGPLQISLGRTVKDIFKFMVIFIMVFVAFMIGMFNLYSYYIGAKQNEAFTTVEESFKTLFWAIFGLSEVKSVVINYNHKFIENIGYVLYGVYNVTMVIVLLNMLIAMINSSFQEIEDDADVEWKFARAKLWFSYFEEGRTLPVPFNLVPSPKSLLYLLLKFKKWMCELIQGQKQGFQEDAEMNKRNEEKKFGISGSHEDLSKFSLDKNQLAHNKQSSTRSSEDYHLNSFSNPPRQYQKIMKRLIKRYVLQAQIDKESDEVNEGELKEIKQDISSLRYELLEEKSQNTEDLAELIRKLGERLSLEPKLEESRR
TRPC4 inh: TRPC4 (mouse) channel inhibition | 300,000 compounds, 0.39% hits | AID 2247 | Q9QUQ5 | HEK293 TRPC4beta/mu-opioid, DAMGO-evoked Fluo4 calcium flux; hits give low values | B-score at 10 µM;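 active = B-score over 3 SD under the library average, no early fluorescence shift, positive overall ratio signal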
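Signal: kinetic Fluo4 fluorescence imaging of calcium influx. Material: stable TRPC4beta/mu-opioid receptor HEK293 cells. Probe or stimulus: DAMGO in two steps, submaximal then maximal.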
TRPC4 agonist: TRPC4 (mouse) channel activation. Q9QUQ5. HEK293 TRPC4beta/mu-opioid, Fluo4 calcium fluorescence; hits give high values. B-score at 10 µM. 310,000 compounds, 0.49% hits;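 active = B-score above 5 SD of library B-scores, and initial fluorescence ratio not above library mean plus 5 SD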;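 also: positive B-score marks a calcium rise read as TRPC4 activation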
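System – HEK293 cells stably co-expressing mouse TRPC4beta and mu-opioid receptor · Signal – Fluo4 calcium-sensitive dye fluorescence, kinetic, 1 Hz baseline · Benchmarks – buffer (low) and maximal DAMGO (high) · Read-out – B score of integrated fluorescence ratio per well · Incubation – dye loading 45 min room temperature, 110 s kinetic read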
TRPC6 act: activators of mouse TRPC6 channel | HEK293-TRPC6 membrane potential dye fluorescence; hits give high values | B-score at 10 µM | 310,000 compounds, 0.13% hits | AID 2550;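 active = B-score of the integrated fluorescence ratio above library mean plus 3 SD, and starting fluorescence ratio within library mean plus 5 SD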;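 also: higher score means more depolarization so channel activation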
TRPC4 PAM: allosterically enhances the mouse TRPC4 cation channel | 310,000 compounds, 0.42% hits | HEK293 TRPC4beta/mu-opioid, DAMGO EC20, Fluo-4 Ca2+ flux; hits give high values | B-score at 10 µM | Q9QUQ5 | AID 2227;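 active = B-score of calcium response area above 5 SD of library B-scores, with initial fluorescence ratio within 5 SD of library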
TRPC4 sel inh 2: second selectivity test of TRPC6 inhibitors: effect on mouse TRPC4. HEK293 TRPC4/MOR, membrane potential dye fluorescence; channel activated by saturating DAMGO dose. AID 2776. 920 compounds, 42% hits. inhibition, % at 10 µM. shares compounds with TRPC6 inh;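 active = compounds whose fluorescence signal differed from control wells by over 3 SD, either direction, in both duplicate plates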
TRPC4 spec: mouse TRPC4 off-target activity of TRPC6 inhibitors | shares compounds with TRPC6 inh | AID 2777 | activity change, negative = inhibition, % at 10 µM | HEK293 TRPC4/mu-opioid, membrane potential fluorescence | 920 compounds, 61% hits;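 active = rise or fall in signal beyond 3 SD of buffer-only wells in both replicate plates, either sign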;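 also: integrated kinetic ratio of fluorescence range over baseline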
HEK293 MPD ctr 2-1: second counter-screen for TRPC6 inhibitors: parental HEK293 cells; shares compounds with TRPC6 inh; parental HEK293 membrane potential dye fluorescence; maximal acetylcholine challenge after compound addition; signal change vs control, % at 10 µM; 920 compounds, 31% hits; AID 2779;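 active = membrane potential signal moving either way by over 3 SD of the maximum-effect control, in both duplicate plates, meaning non-specific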
HEK293 MPD ctr-1: counter-screen for TRPC6 inhibitors: effect in parental HEK293 cells | 920 compounds, 60% hits | shares compounds with TRPC6 inh | parental HEK293 membrane potential dye fluorescence | AID 2780 | membrane potential signal change, % at 10 µM;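 active = membrane potential signal shifting up or down by more than 3 SD of buffer-only wells, on both duplicate plates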
HEK293 MPD ctr-2: checks TRPC6 modulator effects in parental HEK293 cells; shares compounds with TRPC6 inh; membrane potential dye fluorescence; membrane potential signal change, % at 10 µM; 2,400 compounds, 51% hits;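 active = membrane potential signal moves up or down beyond 5 SD from buffer-only wells, on both duplicate plates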
HEK293 MPD ctr 2-2: parental HEK293 nonspecific activity of TRPC6 modulators, second screen. shares compounds with TRPC6 inh. membrane potential dye fluorescence; after compound, maximal acetylcholine stimulation. inhibition, % at 10 µM. 2,400 compounds, 14% hits. AID 488926;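 active = membrane potential signal drops by more than 5 SD from the mean control signal, in both duplicate plates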
TRPC4/MOR mod: tests whether TRPC6 modulators also affect mouse TRPC4; percent change from control (negative = decrease, positive = increase), % at 10 µM; shares compounds with TRPC6 inh; AID 488927; HEK293 TRPC4/mu-opioid, membrane potential fluorescence; 2,400 compounds, 69% hits;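 active = membrane potential signal moved up or down beyond 5 SD of buffer control wells, in both duplicate plates, actives on both sides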
TRPC4 ctr inh 2: second selectivity test of TRPC6 modulators against mouse TRPC4 | shares compounds with TRPC6 inh | HEK293 TRPC4/mu-opioid, membrane potential dye fluorescence; stimulated with maximal-effect DAMGO | inhibition, % at 10 µM | 2,400 compounds, 55% hits;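 active = drop in membrane potential signal beyond 5 SD of the control wells in both duplicate plates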;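 also: TRPC4 counter screen for TRPC6 hits run under conditions tuned for TRPC6 not TRPC4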
TRPC6 block conf: confirmation of mouse TRPC6 inhibitors. shares compounds with TRPC6 inh. AID 488960. 3,300 compounds, 43% hits. HEK293-TRPC6, membrane potential dye, ACh-evoked depolarization. inhibition, % at 10 µM;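 active = fluorescence ratio falls more than 5 SD below the full-stimulation control mean, in both duplicate runs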;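 also: integrated fluorescence ratio of peak minus minimum over baseline after agonist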
TRPC6 act confirm: confirmation of mouse TRPC6 activators | shares compounds with TRPC6 inh | HEK293-TRPC6 membrane potential dye fluorescence, FDSS | activation, % at 10 µM | 2,800 compounds, 11% hits | AID 488961;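 active = ratio signal rise beyond 5 SD above unstimulated control wells' mean, seen in both duplicate runs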
Numbers stand for hits; - = inactive; . = not tested or not shown; + = active, no number. A selection: hits, their analogues and other compounds. The true share with any hit is near 2.3%.

SMILES	TRPC6 inh	TRPC4 inh	TRPC4 agonist	TRPC6 act	TRPC4 PAM	HEK293 MPD ctr-2	HEK293 MPD ctr 2-2	TRPC4/MOR mod	TRPC4 ctr inh 2	TRPC6 block conf	TRPC6 act confirm	others
COc1ccccc1CNC(=O)COC(=O)c1ccccc1-c1ccccc1	-	-	-	-	-	.	.	.	.	.	.
CCN(CC)CCOC(=O)C1(c2ccccc2)CCCC1	-9.16	-	-	-	-	.	.	.	.	74.3%	.	TRPC4 sel inh 2=-;TRPC4 spec=16.5%;HEK293 MPD ctr 2-1=-2.5%;HEK293 MPD ctr-1=15.2%
Cc1cccc(C(=O)NNC2=C(C(=O)C(F)(F)F)CCC2)c1O	-7.6	-	-	-	-	.	.	.	.	-	-	TRPC4 sel inh 2=-;TRPC4 spec=-12%;HEK293 MPD ctr 2-1=-;HEK293 MPD ctr-1=-190%
O=c1cc(CN2CCN(c3ccccc3)CC2)nc2scc(-c3ccccc3)n12	-	-	-	-	-	.	.	.	.	.	.
Cc1cccn2c(=O)c3cc(C#N)c(=N)n(Cc4ccncc4)c3nc12	-5.7	-	-	-	-	-168%	-	-30%	-	-	-
Cc1cc(C)cc(C(=O)NC(=S)Nc2cccnc2)c1	-	-	-	-	-	.	.	.	.	.	.
ClCC1=Nc2cccc3cccc(c23)N1	-	-	-	-	-	.	.	.	.	.	.
COc1ccc(NC(=S)NNC(=O)c2ccco2)c(OC)c1	-	-	-	-	-	.	.	.	.	.	.
CCc1nc2ccc(C)cc2c(C(=O)NC2CCCCC2C)c1C (stereo not given)	-	-	-	13.6	-	425.5%	-	102.5%	31.0%	-	148.0%
COc1cc(/C=N/NC(=O)Nc2ccccc2)ccc1OC(C)=O	-	-	-	-	-	.	.	.	.	.	.
COC(=O)C1CCN(Cc2ccc(OCCCN3CCN(c4ccc([N+](=O)[O-])cc4)CC3)cc2)CC1	-	-	-	-	-	.	.	.	.	.	.
COc1cccc(-c2nc3sc4c(c3c(=O)[nH]2)CCCCC4)c1	-	-	-	-	-	.	.	.	.	.	.
CCOC(=O)c1cc(C)[nH]c1C	-	-	-	-	-	.	.	.	.	.	.
O=C(CSc1nc(=O)[nH]c2c1CCCC2)Nc1ccc(F)cc1F	-	-	-	-	-	.	.	.	.	.	.
CC1=CC(C)(C)N(C(=O)CNC2CCCC2)c2cc(C)ccc21	-6.4	-	-	-	-	125%	-	31%	45%	54%	.
O=C(Nc1ccc(C2=NCCN2)cc1)c1ccc(C(=O)Nc2ccc(C3=NCCN3)cc2)c([N+](=O)[O-])c1	-	-	-	15	-	440%	-	70%	-	-	193%
COCCNC(=O)CCSc1nc(-c2ccc(OC)cc2)cc(C(F)(F)F)n1	-5.62	-	-	-	-	-	-	-	-	-	-
Cc1ccc(NC(=O)C2CCN(S(=O)(=O)c3ccc4[nH]c(=O)oc4c3)CC2)cc1F	-5.78	-	-	-	-	-	-	-	-	-	-
O=C(CCCN1CCC(c2ccccc2)C1)c1ccc2c(c1)OCCO2 (stereo not given)	-6.5	-	-	-	-	112%	-	-	77%	68%	.
CCCCn1c(N)c(N(CCOC)C(=O)c2ccc(C)c(S(=O)(=O)N3CCCCC3)c2)c(=O)[nH]c1=O	-5.8	-	-	-	-	-	-	-	-	-	-
COc1ccc2c(c1)SCC/C2=C\CN1C(=O)CCC1=O	-	-	-	-	-	.	.	.	.	.	.
COc1ccc(S(=O)(=O)N2CCCCCC2)cc1NC(=O)c1ccccc1	-	-	-	-	-	.	.	.	.	.	.
CN1CCC23c4ccccc4NC1C21CCN(C)C3Nc2ccccc21	-	-	-	-	-	.	.	.	.	.	.
CC(C)c1nc(N2CCOCC2)c(C#N)c2c1CCCC2	-5.5	-	-	-	-	-	-	18%	-	-	.
COc1ccc(-c2csc(N(CCCN(C)C)C(=O)c3ccccc3F)n2)cc1	-6.5	-	-	-	-	-	-	-	85%	51%	-
SMILES	TRPC6 inh	TRPC4 inh	TRPC4 agonist	TRPC6 act	TRPC4 PAM	HEK293 MPD ctr-2	HEK293 MPD ctr 2-2	TRPC4/MOR mod	TRPC4 ctr inh 2	TRPC6 block conf	TRPC6 act confirm	others
Cc1ccccc1OCC(=O)NCCC1=CCCCC1	-5.7	-	-	-	-	-	-	14.0%	-	-	-
COc1ccc(C2Nc3ccccc3C(=O)N2Cc2ccco2)cc1COc1ccccc1F (stereo not given)	-	-	-	-	-	.	.	.	.	.	.
COc1ccc(-c2noc(CN3CCCCC3c3nccn3C)n2)cc1 (stereo not given)	-	-	-	-	-	.	.	.	.	.	.
CNS(=O)(=O)c1cccc(C(=O)NCC2(N3CCCCC3)CCCCC2)c1	-	-	-	-	-	.	.	.	.	.	.
Cc1cccc(N2CCN(C(=O)C3CC(=O)N(C4CCCC4)C3)CC2)c1C (stereo not given)	-	-	-	-	-	.	.	.	.	.	.
CC1(C(O)(C#CC[N+]2(C)CCCCC2)c2ccccc2)CCCC1 (stereo not given)	-10.9	-	-	-	-	.	.	.	.	106.6%	-	TRPC4 sel inh 2=-;TRPC4 spec=-;HEK293 MPD ctr 2-1=-25.5%;HEK293 MPD ctr-1=-
COc1ccc(CCNC(=O)CCCOc2cc(=O)n(C)c3ccccc23)cc1OC	-	-	-	-	-	.	.	.	.	.	.
CCN(CC)CCn1c2ccccc2c2nc3ccccc3nc21	-	-	-	-	-	.	.	.	.	.	.
COc1ccc(S(=O)(=O)N2CCCCCC2)cc1NC(=O)Cc1ccccc1	-8.86	-	-	-	-	-	-	-	-	-	-
CN(C)Cc1c(O)ccc2cc(-c3nc4ccccc4n3C)c(=O)oc12	-5	-	-	-	-	444%	-	-24%	-	-	-
